Source: ChEMBL document CHEMBL3808307, “Triazolylthioacetamide: A Valid Scaffold for the Development of New Delhi Metallo-β-Lactmase-1 (NDM-1) Inhibitors” (ACS Med Chem Lett, 2016)
pIC50, pKi: −log10 of the molar value. The source made the active and inactive calls. The rule behind the calls is not given here.

Tests used:
[1] = tested on: Aeromonas veronii bv. sobria; test: Inhibition of Aeromonas veronii bv. sorbia Metallo-beta-lactamase ImiS up to 10 uM preincubated for 60 min followed by addition of imipenem as substrate by spectrometry method
Method in brief: (§1)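 Purified recombinant MβL preincubated with inhibitor for 60 min, then hydrolysis followed by UV spectrometry. Substrate was cefazolin, or imipenem for ImiS, at 26–160 μM. Inhibitor ranged 15 nM to 10 μM. IC50 was the concentration giving a 50% drop in enzyme activity, calculated from kinetic data.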

[2] = biological target: Metallo-beta-lactamase type 2 (Bacteroides fragilis) (UniProt P25910); test: Inhibition of Bacteroides fragilis CcrA metallo-beta-lactamase up to 10 uM preincubated for 60 min followed by addition of cefazolin as substrate by spectrometry method; method in brief: as §1
Sequence of Metallo-beta-lactamase type 2 (Bacteroides fragilis) (P25910 whole entry): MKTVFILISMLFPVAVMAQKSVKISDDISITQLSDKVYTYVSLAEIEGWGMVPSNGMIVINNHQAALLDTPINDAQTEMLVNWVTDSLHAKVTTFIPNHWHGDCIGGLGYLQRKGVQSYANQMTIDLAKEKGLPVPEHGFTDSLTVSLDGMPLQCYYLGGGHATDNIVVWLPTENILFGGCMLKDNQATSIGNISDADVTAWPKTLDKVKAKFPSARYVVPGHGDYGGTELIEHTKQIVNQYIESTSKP

[3] = biological target: T1, Metallo-beta-lactamase type 2 (Klebsiella pneumoniae, UniProt C7C422); test: Inhibition of Klebsiella pneumoniae metallo-beta-lactamase NDM-1 expressed in Escherichia coli BL21(DE3) cells preincubated for 60 min followed by addition of cefazolin as substrate by spectrometry method; method in brief: as §1
T1 sequence (C7C422 whole entry): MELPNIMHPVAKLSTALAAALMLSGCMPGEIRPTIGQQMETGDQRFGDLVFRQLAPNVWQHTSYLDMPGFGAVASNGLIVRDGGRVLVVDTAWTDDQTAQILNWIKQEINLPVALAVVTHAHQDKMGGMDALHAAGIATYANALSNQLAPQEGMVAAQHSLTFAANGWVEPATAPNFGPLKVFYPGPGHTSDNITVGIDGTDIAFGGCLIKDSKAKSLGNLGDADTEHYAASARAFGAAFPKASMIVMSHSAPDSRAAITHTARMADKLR

[4] = tested on: Stenotrophomonas maltophilia; test: Inhibition of Stenotrphomonas maltophilia metallo-beta-lactamase L1 up to 10 uM preincubated for 60 min followed by addition of cefazolin as substrate by spectrometry method; method in brief: as §1
[5] = biological target: T1, Metallo-beta-lactamase type 2; test: Mixed type inhibition of Klebsiella pneumoniae metallo-beta-lactamase NDM-1 expressed in Escherichia coli BL21(DE3) cells assessed as hydrolysis of cefazolin preincubated for 60 min followed by addition of cefazolin by Lineweaver-Burk plot analysis
Method in brief: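 Purified recombinant NDM-1 preincubated with inhibitor for 60 min. Cefazolin hydrolysis was then followed by UV spectrometry, with substrate varied 26–160 μM and inhibitor at 0, 0.25, 0.5 and 1.0 μM. Mode was taken from Lineweaver–Burk plots. Ki came from replots of slope and intercept […].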

Q: With `CCCCc1ccc(NC(=O)CSc2nnc(-c3ccccc3N)[nH]2)cc1` as the compound, how does the inhibition [1] read?
A: The inhibition was “inactive”.

Q: And the inhibition [2]?
A: Its inhibition is “inactive”.

Q: What about the pIC50 [3] of the same compound?
A: Its pIC50 is 6.80.

Q: What about the inhibition [4] of the same compound?
A: Its inhibition is “inactive”.

Q: What about the pKi [5] of the same compound?
A: Its pKi is 6.31.

Q: Which inhibition [1] does the source give for `O=C(CSc1nnc(-c2ccccc2O)[nH]1)Nc1cccc(Cl)c1` here?
A: The inhibition was “inactive”.

Q: What about the inhibition [2] of the same compound?
A: Its inhibition is “inactive”.

Q: And the pIC50 [3]?
A: Its pIC50 is 6.80.

Q: And the inhibition [4]?
A: Its inhibition is “inactive”.

Q: What does the source list for `O=C(CSc1nnc(-c2ccccc2O)[nH]1)Nc1ccccc1`?
A: inhibition [1]: inactive; inhibition [2]: inactive; pIC50 [3]: 6.38; inhibition [4]: inactive

Q: With `CCCCc1ccc(NC(=O)CSc2nnc(-c3ccc(O)cc3)[nH]2)cc1` as the compound, how does the inhibition [1] read?
A: The inhibition was “inactive”.

Q: And the inhibition [2]?
A: The inhibition was “inactive”.

Q: And the pIC50 [3]?
A: The pIC50 was 6.32.

Q: And the inhibition [4]?
A: Its inhibition is “inactive”.

Q: Which inhibition [1] does the source give for `O=C(CSc1nnc(-c2ccc(O)cc2)[nH]1)Nc1cccc(Cl)c1` here?
A: The inhibition was “inactive”.

Q: What about the inhibition [2] of the same compound?
A: Its inhibition is “inactive”.

Q: And the pIC50 [3]?
A: Its pIC50 is 6.43.

Q: And the inhibition [4]?
A: The inhibition was “inactive”.

Q: What about the pKi [5] of the same compound?
A: Its pKi is 6.20.

Q: Which results are given for `CCc1ccccc1NC(=O)CSc1nnc(-c2ccccc2)[nH]1`?
A: inhibition [1]: inactive; inhibition [2]: inactive; pIC50 [3]: 6.00; inhibition [4]: inactive

Q: For `CCCCc1ccc(NC(=O)CSc2nnc(-c3ccccc3)[nH]2)cc1`, which inhibition [1] is on record?
A: Its inhibition is “inactive”.

Q: What about the inhibition [2] of the same compound?
A: The inhibition was “inactive”.

Q: What about the pIC50 [3] of the same compound?
A: Its pIC50 is 6.82.

Q: What about the inhibition [4] of the same compound?
A: The inhibition was “inactive”.

Q: What does the source list for `CCCCc1ccc(NC(=O)CSc2nnc(-c3ccccc3O)[nH]2)cc1`?
A: inhibition [1]: inactive; inhibition [2]: inactive; pIC50 [3]: 6.80; inhibition [4]: inactive

Q: With `O=C(CSc1nnc(-c2ccc(O)cc2)[nH]1)Nc1ccccc1` as the compound, how does the inhibition [1] read?
A: Its inhibition is “inactive”.

Q: And the inhibition [2]?
A: Its inhibition is “inactive”.

Q: And the pIC50 [3]?
A: The pIC50 was 5.92.

Q: What about the inhibition [4] of the same compound?
A: The inhibition was “inactive”.

Q: For `O=C(CSc1nnc(-c2ccccc2)[nH]1)Nc1ccccc1`, which inhibition [1] is on record?
A: The inhibition was “inactive”.

Q: What about the inhibition [2] of the same compound?
A: Its inhibition is “inactive”.

Q: And the pIC50 [3]?
A: Its pIC50 is 6.77.

Q: What about the inhibition [4] of the same compound?
A: Its inhibition is “inactive”.

Q: For `Cc1ccccc1NC(=O)CSc1nnc(-c2ccc(O)cc2)[nH]1`, which inhibition [1] is on record?
A: Its inhibition is “inactive”.

Q: What about the inhibition [2] of the same compound?
A: The inhibition was “inactive”.

Q: And the pIC50 [3]?
A: Its pIC50 is 6.01.

Q: What about the inhibition [4] of the same compound?
A: The inhibition was “inactive”.

Q: Which inhibition [1] does the source give for `O=C(CSc1nnc(-c2ccccc2)[nH]1)Nc1cccc(Cl)c1` here?
A: The inhibition was “inactive”.

Q: What about the inhibition [2] of the same compound?
A: The inhibition was “inactive”.

Q: What about the pIC50 [3] of the same compound?
A: Its pIC50 is 6.16.

Q: And the inhibition [4]?
A: Its inhibition is “inactive”.

Q: Which results are given for `Nc1ccccc1-c1nnc(SCC(=O)Nc2ccccc2)[nH]1`?
A: inhibition [1]: inactive; inhibition [2]: inactive; pIC50 [3]: 6.48; inhibition [4]: inactive

Q: Which results are given for `Cc1ccccc1NC(=O)CSc1nnc(-c2ccccc2)[nH]1`?
A: inhibition [1]: inactive; inhibition [2]: inactive; pIC50 [3]: 6.72; inhibition [4]: inactive

Q: How did the inhibition [1] turn out when `Nc1ccccc1-c1nnc(SCC(=O)Nc2cccc(Cl)c2)[nH]1` was run?
A: Its inhibition is “inactive”.

Q: What about the inhibition [2] of the same compound?
A: Its inhibition is “inactive”.

Q: What about the pIC50 [3] of the same compound?
A: Its pIC50 is 6.64.

Q: And the inhibition [4]?
A: Its inhibition is “inactive”.

Q: With `CCc1ccccc1NC(=O)CSc1nnc(-c2ccc(O)cc2)[nH]1` as the compound, how does the inhibition [1] read?
A: Its inhibition is “inactive”.

Q: And the inhibition [2]?
A: The inhibition was “inactive”.

Q: What about the pIC50 [3] of the same compound?
A: Its pIC50 is 5.82.

Q: What about the inhibition [4] of the same compound?
A: The inhibition was “inactive”.

Q: `O=C(CSc1nnc(-c2ccccc2)[nH]1)Nc1ccccc1Cl` was tested. Which inhibition [1] did it give?
A: The inhibition was “inactive”.

Q: And the inhibition [2]?
A: Its inhibition is “inactive”.

Q: And the pIC50 [3]?
A: Its pIC50 is 6.46.

Q: And the inhibition [4]?
A: The inhibition was “inactive”.

Q: What does the source list for `Cc1ccccc1NC(=O)CSc1nnc(-c2ccccc2N)[nH]1`?
A: inhibition [1]: inactive; inhibition [2]: inactive; pIC50 [3]: 5.72; inhibition [4]: inactive

Q: Which inhibition [1] does the source give for `Cc1ccccc1NC(=O)CSc1nnc(-c2ccccc2O)[nH]1` here?
A: Its inhibition is “inactive”.

Q: And the inhibition [2]?
A: Its inhibition is “inactive”.

Q: And the pIC50 [3]?
A: The pIC50 was 6.80.

Q: And the inhibition [4]?
A: Its inhibition is “inactive”.

Q: `CCc1ccccc1NC(=O)CSc1nnc(-c2ccccc2N)[nH]1` was tested. Which inhibition [1] did it give?
A: The inhibition was “inactive”.

Q: What about the inhibition [2] of the same compound?
A: The inhibition was “inactive”.

Q: And the pIC50 [3]?
A: The pIC50 was 6.35.

Q: And the inhibition [4]?
A: Its inhibition is “inactive”.

Q: For `CCc1ccccc1NC(=O)CSc1nnc(-c2ccccc2O)[nH]1`, which inhibition [1] is on record?
A: Its inhibition is “inactive”.

Q: What about the inhibition [2] of the same compound?
A: The inhibition was “inactive”.

Q: What about the pIC50 [3] of the same compound?
A: Its pIC50 is 6.03.

Q: What about the inhibition [4] of the same compound?
A: The inhibition was “inactive”.

Q: With `O=C(CSc1nnc(-c2ccccc2O)[nH]1)Nc1ccccc1Cl` as the compound, how does the inhibition [1] read?
A: Its inhibition is “inactive”.

Q: What about the inhibition [2] of the same compound?
A: The inhibition was “inactive”.

Q: What about the pIC50 [3] of the same compound?
A: Its pIC50 is 6.01.

Q: And the inhibition [4]?
A: Its inhibition is “inactive”.

Q: How did the inhibition [1] turn out when `O=C(CSc1nnc(-c2ccc(O)cc2)[nH]1)Nc1ccccc1Cl` was run?
A: The inhibition was “inactive”.

Q: What about the inhibition [2] of the same compound?
A: The inhibition was “inactive”.

Q: What about the pIC50 [3] of the same compound?
A: Its pIC50 is 6.28.

Q: What about the inhibition [4] of the same compound?
A: The inhibition was “inactive”.

Q: Which results are given for `Nc1ccccc1-c1nnc(SCC(=O)Nc2ccccc2Cl)[nH]1`?
A: inhibition [1]: inactive; inhibition [2]: inactive; pIC50 [3]: 6.21; inhibition [4]: inactive
